Measured values as given in ChEMBL document CHEMBL4385606, “3,5,7-Substituted Pyrazolo[4,3- d]pyrimidine Inhibitors of Cyclin-Dependent Kinases and Their Evaluation in Lymphoma Models” (J Med Chem, 2019).
The source made the active and inactive calls. No cut-off for these calls is given here.

Experiments:
Mus musculus [1] = assay: Ex vivo antitumor activity against human UPF1H cells xenografted NSG mouse assessed as increase in cleaved caspase 9 expression at 5 to 10 mg/kg, iv measured after 24 hrs by immunoblotting analysis; format: functional, organism-based
Outline: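 Female NSG mice, 8-12 weeks old, implanted s.c. with lymphoma cells. Once tumors were palpable, mice received a single tail-vein i.v. dose (5 or 10 mg/kg) of compound dissolved in PBS. Mice were euthanized 24 h later. Tumors were excised, filtered through 45 µm nylon mesh and lysed, then proteins were analysed by immunoblotting.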

Homo sapiens [2] = assay: Antitumor activity against human Mino cells xenografted in NSG mouse assessed as inhibition of tumor growth at 10 mg/kg, iv administered daily measured every day during compound dosing by caliper method; format: functional, organism-based
Outline: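 Female NSG mice, 8-12 weeks old, given cells s.c.; once all had palpable tumors, daily i.v. tail-vein dosing at 10 mg/kg in PBS. Two perpendicular tumor diameters measured daily by caliper. Study ended when any mouse's tumor reached ≥2 cm. Groups: MINO n=10, MAVER-1 n=12, Hbl-2 n=8, VFN-M1 PDX n=10.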

RPMI-8226 = assay: Antiproliferative activity against human RPMI8226 cells assessed as growth inhibition measured after 72 hrs by calcein AM dye-based fluorescence assay; format: functional, cell-based; conditions: RPMI-8226, 72 h
[3] = target: Casein kinase I isoform delta (Homo sapiens, UniProt P48730); assay: Inhibition of CK1delta (unknown origin) assessed as residual activity at 1 uM relative to control
Chain of Casein kinase I isoform delta (P48730 whole entry, looked up, canonical isoform): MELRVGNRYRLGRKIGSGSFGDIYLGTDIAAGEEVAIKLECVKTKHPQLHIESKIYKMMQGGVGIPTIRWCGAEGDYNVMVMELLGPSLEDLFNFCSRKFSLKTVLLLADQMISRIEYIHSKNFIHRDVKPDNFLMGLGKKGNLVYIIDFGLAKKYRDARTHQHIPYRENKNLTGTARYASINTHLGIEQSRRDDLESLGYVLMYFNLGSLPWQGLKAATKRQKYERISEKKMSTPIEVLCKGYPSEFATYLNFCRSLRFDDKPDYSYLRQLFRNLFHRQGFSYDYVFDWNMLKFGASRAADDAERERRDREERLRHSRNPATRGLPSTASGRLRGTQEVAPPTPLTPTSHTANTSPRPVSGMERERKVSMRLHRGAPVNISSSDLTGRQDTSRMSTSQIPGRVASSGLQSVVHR
Outline: (§1)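 Single-concentration screen at 1 µM across a panel of 50 protein kinases sampling the human kinome; read-out is residual kinase activity (%).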

[4] = target: Cyclin-dependent kinase 7 (Homo sapiens) (UniProt P50613); assay: Inhibition of CDK7 in human Mino cells assessed as decrease in phosphorylation of RNA polymerase 2 C-terminal domain at Ser 2 residue at 12.5 nM by immunoblotting analysis; format: cell-based; conditions: TDE = time-dependent effect
Chain of Cyclin-dependent kinase 7 (Homo sapiens) (P50613 whole entry, the tested form may be a part): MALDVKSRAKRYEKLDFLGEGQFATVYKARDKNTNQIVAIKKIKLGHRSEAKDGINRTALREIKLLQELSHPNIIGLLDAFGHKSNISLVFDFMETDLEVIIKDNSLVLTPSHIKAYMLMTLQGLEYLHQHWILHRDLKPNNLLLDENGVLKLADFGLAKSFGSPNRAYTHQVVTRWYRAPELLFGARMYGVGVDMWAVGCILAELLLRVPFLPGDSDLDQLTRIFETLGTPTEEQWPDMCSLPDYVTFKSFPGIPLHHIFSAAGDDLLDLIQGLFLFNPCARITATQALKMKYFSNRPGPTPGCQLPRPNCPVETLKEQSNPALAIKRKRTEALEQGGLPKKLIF
Outline: (§2)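 MINO lymphoma cells were treated at 12.5 nM, with time points over 24 h. Lysates were separated by SDS-PAGE and blotted to nitrocellulose. Phospho-RNA polymerase II CTD (Ser2, Ser5) and phospho-Rb (Ser608, Ser780) were probed with primary antibodies overnight and peroxidase-conjugated secondaries. Detection was by chemiluminescence on a CCD camera.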

Mus musculus [5] = assay: Ex vivo antitumor activity against human Mino cells xenografted NSG mouse assessed as increase in cleaved caspase 9 expression at 5 to 10 mg/kg, iv measured after 24 hrs by immunoblotting analysis; format: functional, organism-based
Outline: (§3)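 NSG mice bearing palpable s.c. tumors received a single i.v. dose (5 or 10 mg/kg) and were euthanized after 24 h. Excised tumors were filtered through 45 µm nylon mesh, lysed and run on SDS-PAGE, transferred to nitrocellulose, probed overnight with primary antibodies in PBS with 5% milk and 0.1% Tween 20, then peroxidase secondaries, with chemiluminescent detection.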

[6] = target: Cyclin-dependent kinase 7 (Homo sapiens) (UniProt P50613); assay: Inhibition of CDK7 in human Mino cells assessed as decrease in phosphorylation of Rb at Ser 608 residue at 12.5 nM by immunoblotting analysis; format: cell-based; conditions: TDE = time-dependent effect; outline: as §2
[7] = Antiproliferative activity against human Mino cells measured after 72 hrs by calcein AM dye-based fluorescence assay; format: functional
Outline: (§4)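 Cells exposed in triplicate to six concentrations for 72 h; calcein AM added for 1 h, live-cell fluorescence read at 485/538 nm (ex/em). GI50 taken from dose-response curves.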

[8] = target: Cyclin-dependent kinase 7 (Homo sapiens) (UniProt P50613); assay: Inhibition of CDK7 in human Mino cells assessed as decrease in phosphorylation of Rb at Ser 780 residue at 12.5 nM by immunoblotting analysis; format: cell-based; conditions: TDE = time-dependent effect; outline: as §2
[9] = target: Cyclin-dependent kinase 2 (Homo sapiens) (UniProt P24941); assay: Inhibition of CDK2 in human Mino cells assessed as decrease in phosphorylation of Rb at Ser 608 residue at 12.5 nM by immunoblotting analysis; format: cell-based; conditions: TDE = time-dependent effect; outline: as §2
Homo sapiens [10] = species: Homo sapiens; assay: Induction of apoptosis in human Mino cells assessed as decrease in XIAP level at 12.5 nM for 2 to 24 hrs by immunoblotting analysis; format: functional, cell-based
Outline: (§5)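 Lymphoma cell lines were cultured as the providers instruct and exposed to compound at several doses or for several times. Lysates were run on SDS-PAGE and blotted to nitrocellulose. Blots were blocked, incubated overnight with primary antibodies diluted in PBS with 5% milk and 0.1% Tween 20, then with peroxidase-conjugated secondaries, and detected by chemiluminescence on a CCD camera.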

Mus musculus [11] = assay: Ex vivo antitumor activity against Maver1 xenografted NSG mouse assessed as increase in cleaved caspase7 expression t 10 mg/kg, iv measured after 24 hrs by immunoblotting analysis; format: functional, organism-based; outline: as §3
[12] = Antiproliferative activity against human HBL2 cells assessed as growth inhibition measured after 72 hrs by calcein AM dye-based fluorescence assay; format: functional, cell-based; conditions: HBL2, 72 h; outline: as §4
CDK2/Cyclin A2 = CDK2/Cyclin A2 (Homo sapiens, UniProt P24941); assay: Inhibition of GST-tagged CDK2/Cyclin-A2 (unknown origin) expressed in Escherichia coli using histone H1 as substrate measured in presence of [gamma-33P]ATP
Maver1 [13] = assay: Antiproliferative activity against human Maver1 cells assessed as growth inhibition measured after 72 hrs by calcein AM dye-based fluorescence assay; format: functional, cell-based; conditions: Maver1, 72 h; outline: as §4
[14] = target: Cyclin-dependent kinase 2 (Homo sapiens) (UniProt P24941); assay: Inhibition of CDK2 in human Mino cells assessed as decrease in phosphorylation of Rb at Ser 780 residue at 12.5 nM by immunoblotting analysis; format: cell-based; conditions: TDE = time-dependent effect; outline: as §2
Maver1 [15] = assay: Induction of apoptosis in human Maver1 cells assessed as induction of PARP1 cleavage at 1.5 to 12.5 nM after 24 hrs by immunoblot analysis; format: functional, cell-based; outline: as §5
[16] = target: Serine/threonine-protein kinase Chk2 (Homo sapiens, UniProt O96017); assay: Inhibition of CHK2 (unknown origin) assessed as residual activity at 1 uM relative to control; outline: as §1
Chain of Serine/threonine-protein kinase Chk2 (O96017 whole entry): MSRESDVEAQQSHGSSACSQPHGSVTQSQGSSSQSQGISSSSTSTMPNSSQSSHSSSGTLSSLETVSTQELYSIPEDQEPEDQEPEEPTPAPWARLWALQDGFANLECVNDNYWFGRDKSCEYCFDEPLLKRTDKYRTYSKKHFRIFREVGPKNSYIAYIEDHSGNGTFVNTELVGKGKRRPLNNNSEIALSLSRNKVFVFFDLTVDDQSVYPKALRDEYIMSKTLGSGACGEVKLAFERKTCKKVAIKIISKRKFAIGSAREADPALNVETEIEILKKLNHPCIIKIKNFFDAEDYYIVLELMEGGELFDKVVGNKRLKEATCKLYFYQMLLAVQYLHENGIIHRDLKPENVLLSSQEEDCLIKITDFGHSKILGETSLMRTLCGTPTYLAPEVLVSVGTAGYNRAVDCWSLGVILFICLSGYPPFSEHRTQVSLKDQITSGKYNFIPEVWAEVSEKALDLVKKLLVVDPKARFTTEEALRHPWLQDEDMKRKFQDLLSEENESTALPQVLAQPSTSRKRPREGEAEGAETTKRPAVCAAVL

Maver1 [17] = assay: Antitumor activity against human Maver1 cells xenografted in NSG mouse assessed as inhibition of tumor growth at 9 mg/kg measured on day 13 in presence of BCL2 inhibitor venetoclax by caliper method; format: functional, organism-based
Outline: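 MAVER-1 cells implanted s.c. in NSG mice. Groups: vehicle n=6, 9 mg/kg n=8, venetoclax 20 mg/kg n=8, combination n=10. Tumors measured daily by caliper in two perpendicular dimensions. Mean volumes ±SD tracked from therapy start (day 1).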

Mus musculus [18] = assay: Ex vivo antitumor activity against patient derived VFN-M1 cells xenografted NSG mouse assessed as down regulation of MCL1 expression at 10 mg/kg, iv measured after 24 hrs by immunoblotting analysis
SUD4 = assay: Antiproliferative activity against human SUDHL4 cells assessed as growth inhibition measured after 72 hrs by calcein AM dye-based fluorescence assay; format: functional, cell-based; conditions: SU-DHL-4, 72 h
MCF7 = assay: Antiproliferative activity against human MCF7 cells assessed as growth inhibition measured after 72 hrs by calcein AM dye-based fluorescence assay; format: functional, cell-based; conditions: MCF7, 72 h; outline: as §4
HT = assay: Antiproliferative activity against human HT cells assessed as growth inhibition measured after 72 hrs by calcein AM dye-based fluorescence assay; format: functional, cell-based; outline: as §4
Homo sapiens [19] = species: Homo sapiens; assay: Induction of apoptosis in human Mino cells assessed as decrease in XIAP level at 1.5 to 12.5 nM after 24 hrs by immunoblotting analysis; format: functional, cell-based; outline: as §5

Question: For CC(C)c1n[nH]c2c(NCc3ccc(-c4ccccn4)cc3)nc(SCCN)nc12, which Activity (Mus musculus [1]) is on record?
Answer: Active

Question: And the TGI (Homo sapiens [2])?
Answer: Active

Question: And the GI50 (RPMI-8226)?
Answer: 21.6 nM

Question: What about the Activity [3] of the same molecule?
Answer: 11%

Question: What about the inhibition [4] of the same molecule?
Answer: Tde

Question: What about the Activity (Mus musculus [5]) of the same molecule?
Answer: Active

Question: And the inhibition [6]?
Answer: Tde

Question: And the GI50 [7]?
Answer: 41 nM

Question: And the inhibition [8]?
Answer: Tde

Question: What about the inhibition [9] of the same molecule?
Answer: Tde

Question: What about the Activity (Homo sapiens [10]) of the same molecule?
Answer: Active

Question: What about the Activity (Mus musculus [11]) of the same molecule?
Answer: Active

Question: And the GI50 [12]?
Answer: 43 nM

Question: And the IC50 [12]?
Answer: 43 nM

Question: And the IC50 (CDK2/Cyclin A2)?
Answer: 6 nM

Question: And the GI50 (Maver1 [13])?
Answer: 13 nM

Question: What about the IC50 (Maver1 [13]) of the same molecule?
Answer: 13 nM

Question: And the inhibition [14]?
Answer: Tde

Question: And the Activity (Maver1 [15])?
Answer: Active

Question: And the Activity [16]?
Answer: 18%

Question: What about the TGI (Maver1 [17]) of the same molecule?
Answer: Active

Question: What about the Activity (Mus musculus [18]) of the same molecule?
Answer: Active

Question: What about the GI50 (SUD4) of the same molecule?
Answer: 15 nM

Question: What about the GI50 (MCF7) of the same molecule?
Answer: 21.6 nM

Question: And the IC50 (MCF7)?
Answer: 16 nM

Question: What about the GI50 (HT) of the same molecule?
Answer: 19 nM

Question: What about the IC50 (HT) of the same molecule?
Answer: 19 nM

Question: And the Activity (Homo sapiens [19])?
Answer: Active
